Test results published in ChEMBL document CHEMBL3085642, “Synthesis and evaluation of novel 4-nitropyrrole-based 1,3,4-oxadiazole derivatives as antimicrobial and anti-tubercular agents” (Eur J Med Chem, 2013).
≈ marks a conversion by molar mass, not a printed value.

Columns and labels:
Vero = assay: Cytotoxicity against african green monkey Vero cells after 72 hrs by MTT assay; format: cell-based; settings: Chlorocebus sabaeus
How it was run: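 Vero cells were exposed to compounds for 72 h. Viability was measured by cellular conversion of MTT into formazan (non-radioactive proliferation assay), and the cytotoxic concentration was reported as IC50.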

Candida albicans [1] = assay: Ratio of ampotericin-B MIC to compound MIC against Candida albicans; format: functional
Staphylococcus aureus [2] = assay: Ratio of ciprofloxacin MIC to compound MIC against methicillin-susceptible Staphylococcus aureus ATCC 35556; format: functional
Staphylococcus aureus [3] = assay: Ratio of ciprofloxacin MIC to compound MIC against Staphylococcus aureus ATCC 25923; format: functional
[4] = tested on: Mycobacterium tuberculosis; assay: Antitubercular activity against Mycobacterium tuberculosis H37Rv after 7 days by resazurin microtitre assay; format: functional; settings: 168 h
Candida albicans [5] = assay: Antifungal activity against Candida albicans after 48 hrs by two fold agar dilution method; format: functional
How it was run: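 Two-fold serial dilutions in DMSO were tested against C. albicans by agar dilution. Cultures were incubated for 48 h at 35 °C and growth was monitored. MIC was taken as the lowest concentration (highest dilution) that arrested fungal growth.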

Staphylococcus aureus [6] = assay: Antibacterial activity against methicillin-resistant Staphylococcus aureus ATCC 43866 by broth dilution method; format: functional
Staphylococcus aureus [7] = assay: Antibacterial activity against methicillin-susceptible Staphylococcus aureus ATCC 35556 by broth dilution method; format: functional
Klebsiella pneumoniae = assay: Antibacterial activity against Klebsiella pneumoniae by two fold broth dilution method; format: functional
Escherichia coli [8] = assay: Antibacterial activity against Escherichia coli ATCC 25922 by two fold broth dilution method; format: functional
Bacillus spizizenii [9] = assay: Antibacterial activity against Bacillus subtilis ATCC 6633 by two fold broth dilution method; format: functional
Staphylococcus aureus [10] = assay: Antibacterial activity against Staphylococcus aureus ATCC 25923 by two fold broth dilution method; format: functional
Escherichia coli [11] = assay: Ratio of ciprofloxacin MIC to compound MIC against Escherichia coli ATCC 25922; format: functional
Staphylococcus aureus [12] = assay: Ratio of ciprofloxacin MIC to compound MIC against methicillin-resistant Staphylococcus aureus ATCC 43866; format: functional
Bacillus spizizenii [13] = assay: Ratio of ciprofloxacin MIC to compound MIC against Bacillus subtilis ATCC 6633; format: functional

SMILES: Cn1cc([N+](=O)[O-])cc1-c1nnc(-c2ccc(C#N)cc2)o1
- IC50 (Vero): 315 µM
- Ratio (Candida albicans [1]): 2
- Ratio (Staphylococcus aureus [2]): 2
- Ratio (Staphylococcus aureus [3]): 2
- MIC [4]: 84.6 µg/mL (≈ 287 µM)
- MIC (Candida albicans [5]): 1.56 µg/mL (≈ 5.28 µM)
- MIC (Staphylococcus aureus [6]): 1.56 µg/mL (≈ 5.28 µM)
- MIC (Staphylococcus aureus [7]): 0.39 µg/mL (≈ 1.32 µM)
- MIC (Klebsiella pneumoniae): 12.5 µg/mL (≈ 42.3 µM)
- MIC (Escherichia coli [8]): 6.25 µg/mL (≈ 21.2 µM)
- MIC (Bacillus spizizenii [9]): 1.56 µg/mL (≈ 5.28 µM)
- MIC (Staphylococcus aureus [10]): 0.78 µg/mL (≈ 2.64 µM)

SMILES: COc1cccc(OC)c1-c1nnc(-c2cc([N+](=O)[O-])cn2C)o1
- IC50 (Vero): 177 µM
- Ratio (Candida albicans [1]): 2
- Ratio (Staphylococcus aureus [2]): 2
- Ratio (Staphylococcus aureus [3]): 2
- MIC [4]: 32 µg/mL (≈ 96.9 µM)
- MIC (Candida albicans [5]): 1.56 µg/mL (≈ 4.72 µM)
- MIC (Staphylococcus aureus [6]): 1.56 µg/mL (≈ 4.72 µM)
- MIC (Staphylococcus aureus [7]): 0.39 µg/mL (≈ 1.18 µM)
- MIC (Klebsiella pneumoniae): 12.5 µg/mL (≈ 37.8 µM)
- MIC (Escherichia coli [8]): 6.25 µg/mL (≈ 18.9 µM)
- MIC (Bacillus spizizenii [9]): 1.56 µg/mL (≈ 4.72 µM)
- MIC (Staphylococcus aureus [10]): 0.78 µg/mL (≈ 2.36 µM)

SMILES: Cn1cc([N+](=O)[O-])cc1-c1nnc(-c2cc(-c3ccccc3)nc3ccc(Cl)cc23)o1
- IC50 (Vero): 328 µM
- Ratio (Candida albicans [1]): 3
- Ratio (Escherichia coli [11]): 3
- Ratio (Staphylococcus aureus [3]): 3
- MIC (Candida albicans [5]): 0.78 µg/mL (≈ 1.81 µM)
- MIC (Staphylococcus aureus [6]): 1.56 µg/mL (≈ 3.61 µM)
- MIC (Staphylococcus aureus [7]): 0.39 µg/mL (≈ 0.903 µM)
- MIC (Klebsiella pneumoniae): 12.5 µg/mL (≈ 28.9 µM)
- MIC (Escherichia coli [8]): 0.39 µg/mL (≈ 0.903 µM)
- MIC (Bacillus spizizenii [9]): 1.56 µg/mL (≈ 3.61 µM)
- MIC (Staphylococcus aureus [10]): 0.39 µg/mL (≈ 0.903 µM)

SMILES: Cn1cc([N+](=O)[O-])cc1-c1nnc(-c2ccc[nH]2)o1
- IC50 (Vero): 208 µM
- Ratio (Candida albicans [1]): 3
- Ratio (Staphylococcus aureus [12]): 2
- Ratio (Staphylococcus aureus [2]): 2
- Ratio (Bacillus spizizenii [13]): 2
- Ratio (Staphylococcus aureus [3]): 3
- MIC [4]: 29.3 µg/mL (≈ 113 µM)
- MIC (Candida albicans [5]): 0.78 µg/mL (≈ 3.01 µM)
- MIC (Staphylococcus aureus [6]): 0.78 µg/mL (≈ 3.01 µM)
- MIC (Staphylococcus aureus [7]): 0.39 µg/mL (≈ 1.5 µM)
- MIC (Klebsiella pneumoniae): 12.5 µg/mL (≈ 48.2 µM)
- MIC (Escherichia coli [8]): 1.56 µg/mL (≈ 6.02 µM)
- MIC (Bacillus spizizenii [9]): 0.78 µg/mL (≈ 3.01 µM)
- MIC (Staphylococcus aureus [10]): 0.39 µg/mL (≈ 1.5 µM)

SMILES: Cn1cc([N+](=O)[O-])cc1-c1nnc(-c2ccc(Cl)cc2Cl)o1
- IC50 (Vero): 387 µM
- Ratio (Candida albicans [1]): 2
- Ratio (Staphylococcus aureus [12]): 2
- Ratio (Staphylococcus aureus [2]): 2
- Ratio (Bacillus spizizenii [13]): 2
- Ratio (Staphylococcus aureus [3]): 3
- MIC [4]: 18.4 µg/mL (≈ 54.3 µM)
- MIC (Candida albicans [5]): 1.56 µg/mL (≈ 4.6 µM)
- MIC (Staphylococcus aureus [6]): 0.78 µg/mL (≈ 2.3 µM)
- MIC (Staphylococcus aureus [7]): 0.39 µg/mL (≈ 1.15 µM)
- MIC (Klebsiella pneumoniae): 12.5 µg/mL (≈ 36.9 µM)
- MIC (Escherichia coli [8]): 1.56 µg/mL (≈ 4.6 µM)
- MIC (Bacillus spizizenii [9]): 0.78 µg/mL (≈ 2.3 µM)
- MIC (Staphylococcus aureus [10]): 0.39 µg/mL (≈ 1.15 µM)

SMILES: O=[N+]([O-])c1c[nH]c(-c2nnc(-c3cc(-c4ccccc4)nc4ccc(Cl)cc34)o2)c1
- IC50 (Vero): 281 µM
- Ratio (Escherichia coli [11]): 2
- MIC [4]: 97.2 µg/mL (≈ 233 µM)
- MIC (Candida albicans [5]): 1.56 µg/mL (≈ 3.73 µM)
- MIC (Staphylococcus aureus [6]): 3.12 µg/mL (≈ 7.48 µM)
- MIC (Staphylococcus aureus [7]): 1.56 µg/mL (≈ 3.73 µM)
- MIC (Klebsiella pneumoniae): 25 µg/mL (≈ 59.8 µM)
- MIC (Escherichia coli [8]): 0.78 µg/mL (≈ 1.87 µM)
- MIC (Bacillus spizizenii [9]): 3.12 µg/mL (≈ 7.48 µM)
- MIC (Staphylococcus aureus [10]): 1.56 µg/mL (≈ 3.73 µM)

SMILES: O=[N+]([O-])c1c[nH]c(-c2nnc(-c3ccc[nH]3)o2)c1
- IC50 (Vero): 226 µM
- Ratio (Escherichia coli [11]): 2
- Ratio (Staphylococcus aureus [3]): 2
- MIC [4]: 15.7 µg/mL (≈ 64 µM)
- MIC (Candida albicans [5]): 1.56 µg/mL (≈ 6.36 µM)
- MIC (Staphylococcus aureus [6]): 1.56 µg/mL (≈ 6.36 µM)
- MIC (Staphylococcus aureus [7]): 1.56 µg/mL (≈ 6.36 µM)
- MIC (Klebsiella pneumoniae): 12.5 µg/mL (≈ 51 µM)
- MIC (Escherichia coli [8]): 0.78 µg/mL (≈ 3.18 µM)
- MIC (Bacillus spizizenii [9]): 1.56 µg/mL (≈ 6.36 µM)
- MIC (Staphylococcus aureus [10]): 0.78 µg/mL (≈ 3.18 µM)

SMILES: Cn1cc([N+](=O)[O-])cc1-c1nnc(-c2ccccc2Br)o1
- IC50 (Vero): 303 µM
- Ratio (Candida albicans [1]): 2
- Ratio (Staphylococcus aureus [2]): 2
- Ratio (Bacillus spizizenii [13]): 2
- Ratio (Staphylococcus aureus [3]): 2
- MIC [4]: 12.8 µg/mL (≈ 36.7 µM)
- MIC (Candida albicans [5]): 1.56 µg/mL (≈ 4.47 µM)
- MIC (Staphylococcus aureus [6]): 1.56 µg/mL (≈ 4.47 µM)
- MIC (Staphylococcus aureus [7]): 0.39 µg/mL (≈ 1.12 µM)
- MIC (Klebsiella pneumoniae): 12.5 µg/mL (≈ 35.8 µM)
- MIC (Escherichia coli [8]): 1.56 µg/mL (≈ 4.47 µM)
- MIC (Bacillus spizizenii [9]): 0.78 µg/mL (≈ 2.23 µM)
- MIC (Staphylococcus aureus [10]): 0.78 µg/mL (≈ 2.23 µM)

SMILES: COc1cc(/C=C/c2nnc(-c3cc([N+](=O)[O-])cn3C)o2)ccc1O
- IC50 (Vero): 202 µM
- Ratio (Candida albicans [1]): 2
- Ratio (Staphylococcus aureus [2]): 2
- Ratio (Staphylococcus aureus [3]): 2
- MIC [4]: 51.8 µg/mL (≈ 151 µM)
- MIC (Candida albicans [5]): 12.5 µg/mL (≈ 36.5 µM)
- MIC (Staphylococcus aureus [6]): 1.56 µg/mL (≈ 4.56 µM)
- MIC (Staphylococcus aureus [7]): 0.39 µg/mL (≈ 1.14 µM)
- MIC (Klebsiella pneumoniae): 50 µg/mL (≈ 146 µM)
- MIC (Escherichia coli [8]): 3.12 µg/mL (≈ 9.13 µM)
- MIC (Bacillus spizizenii [9]): 1.56 µg/mL (≈ 4.56 µM)
- MIC (Staphylococcus aureus [10]): 0.78 µg/mL (≈ 2.28 µM)

SMILES: Cn1cc([N+](=O)[O-])cc1-c1nnc(C2CCCNC2)o1 (stereo not given)
- IC50 (Vero): 611 µM
- Ratio (Candida albicans [1]): 2
- Ratio (Staphylococcus aureus [2]): 2
- Ratio (Staphylococcus aureus [3]): 2
- MIC [4]: 35.6 µg/mL (≈ 128 µM)
- MIC (Candida albicans [5]): 1.56 µg/mL (≈ 5.63 µM)
- MIC (Staphylococcus aureus [6]): 1.56 µg/mL (≈ 5.63 µM)
- MIC (Staphylococcus aureus [7]): 0.39 µg/mL (≈ 1.41 µM)
- MIC (Klebsiella pneumoniae): 12.5 µg/mL (≈ 45.1 µM)
- MIC (Escherichia coli [8]): 3.12 µg/mL (≈ 11.3 µM)
- MIC (Bacillus spizizenii [9]): 1.56 µg/mL (≈ 5.63 µM)
- MIC (Staphylococcus aureus [10]): 0.78 µg/mL (≈ 2.81 µM)

SMILES: Cn1cc([N+](=O)[O-])cc1-c1nnc(Cc2ccccc2F)o1
- IC50 (Vero): 245 µM
- Ratio (Candida albicans [1]): 2
- Ratio (Bacillus spizizenii [13]): 2
- Ratio (Staphylococcus aureus [3]): 2
- MIC [4]: 8.6 µg/mL (≈ 28.5 µM)
- MIC (Candida albicans [5]): 1.56 µg/mL (≈ 5.16 µM)
- MIC (Staphylococcus aureus [6]): 1.56 µg/mL (≈ 5.16 µM)
- MIC (Staphylococcus aureus [7]): 1.56 µg/mL (≈ 5.16 µM)
- MIC (Klebsiella pneumoniae): 12.5 µg/mL (≈ 41.4 µM)
- MIC (Escherichia coli [8]): 1.56 µg/mL (≈ 5.16 µM)
- MIC (Bacillus spizizenii [9]): 0.78 µg/mL (≈ 2.58 µM)
- MIC (Staphylococcus aureus [10]): 0.78 µg/mL (≈ 2.58 µM)

SMILES: COc1cccc(-c2nnc(-c3cc([N+](=O)[O-])cn3C)o2)c1
- IC50 (Vero): 299 µM
- Ratio (Candida albicans [1]): 2
- Ratio (Staphylococcus aureus [2]): 2
- Ratio (Staphylococcus aureus [3]): 2
- MIC [4]: 37.4 µg/mL (≈ 125 µM)
- MIC (Candida albicans [5]): 1.56 µg/mL (≈ 5.2 µM)
- MIC (Staphylococcus aureus [6]): 1.56 µg/mL (≈ 5.2 µM)
- MIC (Staphylococcus aureus [7]): 0.39 µg/mL (≈ 1.3 µM)
- MIC (Klebsiella pneumoniae): 12.5 µg/mL (≈ 41.6 µM)
- MIC (Escherichia coli [8]): 3.12 µg/mL (≈ 10.4 µM)
- MIC (Bacillus spizizenii [9]): 1.56 µg/mL (≈ 5.2 µM)
- MIC (Staphylococcus aureus [10]): 0.78 µg/mL (≈ 2.6 µM)
